pIC50: −log10 of the molar value.
Key:
[1] = tested on: ALDH^High-HCP-1 CSC-derived tumors; test: In vivo tumor growth, ALDH^High-HCP-1 CSC xenograft; parameters: species or system mice
In short: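 NSG mice in 5 groups of 5. FACS-sorted ALDHHigh HCP-1 cells (2500 in Matrigel) injected subcutaneously into both flanks. Test compound given IP at 3, 10 or 35 mg kg−1, or IOX1 at 10 mg kg−1, in PBS/Kolliphor EL vehicle; controls got vehicle; 16 days. Body weight taken every other day, tumour volume on days 9, 13–16, tumour weight at sacrifice.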

SW480 cells = test: Clonogenic assay SW480; assay type: cell-based, human; details: SW480, 2 weeks
In short: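 Cells kept in DMEM with 10% FBS and 1% pen–strep, seeded at 500 cells/well and dosed with test compound once attached. Medium refreshed every 3 days for 2 weeks. Colonies stained with 0.5% crystal violet and photographed. ED50 obtained by image analysis.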

hERG potassium channel = hERG potassium channel (Homo sapiens, UniProt Q12809); test: hERG automated patch-clamp assay; assay type: cell-based
In short: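 hERG-expressing CHO-K1 cells were plated at least 24 h beforehand and recorded by whole-cell patch clamp at about RT with 0.1% Pluronic F-68. Holding −80 mV; 500 ms step to −40 mV for leak subtraction; 500 ms step to +40 mV, then 100 ms ramp to −80 mV for tail current, every 8 s. Block = mean tail amplitude over the last 15 s with test compound ÷ control.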

[2] = Hepatic metabolism S9 fraction incubation, human
[3] = tested on: 293T cells expressing a TCF-responsive luciferase reporter (293T-TCF-Luc); test: Wnt luciferase reporter assay; assay type: cell-based; details: Homo sapiens, HEK-293T, 16 h, read-out: IC50 (293T-TCF-Luc)
In short: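 293T cells stably transduced with a lentiviral TCF/LEF–luciferase reporter and selected in puromycin ([…], 4 days). Seeded at 100 000 cells/well and dosed with test compound on attachment. Wnt signalling stimulated with 20 mM LiCl 4 h later. Lysates taken at 16 h; Bright-Glo luminescence normalised to total protein.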

KDM3B = KDM3B (Homo sapiens, UniProt Q7LBC6); test: IHC of HCP-1 xenograft tumors, KDM3B; assay type: in vivo, mice; details: HCP-1 xenograft tumor tissues
[4] = Hepatic metabolism S9 fraction incubation, rat
[5] = tested on: KDM4 family proteins (KDM4A, KDM4B and KDM4C); test: Western blot KDM4 family proteins in SW480 cells; assay type: cell-based, human
In short: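 Lysates from compound-treated SW480 cells normalised for total protein and resolved by SDS-PAGE. Semi-dry transfer to PVDF, 1 h block in 5% milk. Overnight incubation at 4 °C with anti-KDM4A, -KDM4B or -KDM4C antibody in 1% milk, secondary 1 h at RT, TBST washes, α-tubulin as loading control.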

KDM3A = target: T1, KDM3A (Homo sapiens, UniProt Q9Y4C1); test: Western blot KDM3A degradation in SW480 cells; assay type: cell-based
T1 sequence (Q9Y4C1 1-1321): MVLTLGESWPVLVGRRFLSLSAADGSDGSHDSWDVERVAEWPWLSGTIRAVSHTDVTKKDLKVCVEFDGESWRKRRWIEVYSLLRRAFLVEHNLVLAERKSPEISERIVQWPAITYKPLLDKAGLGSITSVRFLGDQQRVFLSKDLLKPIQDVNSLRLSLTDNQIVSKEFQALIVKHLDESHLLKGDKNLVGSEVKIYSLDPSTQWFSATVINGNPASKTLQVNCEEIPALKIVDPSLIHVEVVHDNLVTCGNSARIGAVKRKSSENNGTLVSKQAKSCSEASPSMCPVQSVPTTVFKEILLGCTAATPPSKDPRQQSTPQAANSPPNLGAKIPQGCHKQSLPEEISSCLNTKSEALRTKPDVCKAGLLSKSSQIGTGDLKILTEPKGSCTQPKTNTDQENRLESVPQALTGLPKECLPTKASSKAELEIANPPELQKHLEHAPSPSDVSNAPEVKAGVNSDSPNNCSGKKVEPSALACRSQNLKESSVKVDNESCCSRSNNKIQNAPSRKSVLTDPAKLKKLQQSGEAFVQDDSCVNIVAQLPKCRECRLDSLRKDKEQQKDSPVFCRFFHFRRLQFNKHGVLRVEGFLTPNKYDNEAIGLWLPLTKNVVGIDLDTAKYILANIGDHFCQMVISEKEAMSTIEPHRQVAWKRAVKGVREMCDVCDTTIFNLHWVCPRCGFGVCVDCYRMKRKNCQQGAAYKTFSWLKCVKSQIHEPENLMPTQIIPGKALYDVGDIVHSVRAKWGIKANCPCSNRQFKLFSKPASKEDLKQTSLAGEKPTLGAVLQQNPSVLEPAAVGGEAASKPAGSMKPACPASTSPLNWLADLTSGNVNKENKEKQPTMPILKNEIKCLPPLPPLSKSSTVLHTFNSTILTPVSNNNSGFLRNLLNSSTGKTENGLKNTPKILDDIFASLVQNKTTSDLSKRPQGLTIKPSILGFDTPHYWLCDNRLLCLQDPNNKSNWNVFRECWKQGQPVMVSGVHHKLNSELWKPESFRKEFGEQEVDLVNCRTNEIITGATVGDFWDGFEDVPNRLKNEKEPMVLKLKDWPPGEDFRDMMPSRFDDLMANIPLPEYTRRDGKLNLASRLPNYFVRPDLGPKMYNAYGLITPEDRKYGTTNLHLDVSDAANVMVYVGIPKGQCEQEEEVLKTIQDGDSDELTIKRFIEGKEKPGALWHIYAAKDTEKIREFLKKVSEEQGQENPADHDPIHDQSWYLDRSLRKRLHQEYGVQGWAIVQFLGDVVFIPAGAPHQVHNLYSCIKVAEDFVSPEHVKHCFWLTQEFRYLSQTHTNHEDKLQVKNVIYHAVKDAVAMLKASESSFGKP
In short: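 SW480 cells exposed to test compound for 16 h, then total lysates protein-normalised and run on SDS-PAGE. Semi-dry transfer to PVDF, 1 h block in 5% milk. Primary antibody overnight at 4 °C in 1% milk, secondary 1 h at RT, TBST washes, α-tubulin as loading control. Rescue arms co-treated with MLN4924 (1 μM) or pomalidomide (100 μM). Test compound at 0.1 μM for the KDM3A blot and 1 μM for the KDM3B blot.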

[6] = 0.1 μM, plus glutathione, UDPGA, PAPS, 37 °C

Chain of hERG potassium channel (Q12809 whole entry): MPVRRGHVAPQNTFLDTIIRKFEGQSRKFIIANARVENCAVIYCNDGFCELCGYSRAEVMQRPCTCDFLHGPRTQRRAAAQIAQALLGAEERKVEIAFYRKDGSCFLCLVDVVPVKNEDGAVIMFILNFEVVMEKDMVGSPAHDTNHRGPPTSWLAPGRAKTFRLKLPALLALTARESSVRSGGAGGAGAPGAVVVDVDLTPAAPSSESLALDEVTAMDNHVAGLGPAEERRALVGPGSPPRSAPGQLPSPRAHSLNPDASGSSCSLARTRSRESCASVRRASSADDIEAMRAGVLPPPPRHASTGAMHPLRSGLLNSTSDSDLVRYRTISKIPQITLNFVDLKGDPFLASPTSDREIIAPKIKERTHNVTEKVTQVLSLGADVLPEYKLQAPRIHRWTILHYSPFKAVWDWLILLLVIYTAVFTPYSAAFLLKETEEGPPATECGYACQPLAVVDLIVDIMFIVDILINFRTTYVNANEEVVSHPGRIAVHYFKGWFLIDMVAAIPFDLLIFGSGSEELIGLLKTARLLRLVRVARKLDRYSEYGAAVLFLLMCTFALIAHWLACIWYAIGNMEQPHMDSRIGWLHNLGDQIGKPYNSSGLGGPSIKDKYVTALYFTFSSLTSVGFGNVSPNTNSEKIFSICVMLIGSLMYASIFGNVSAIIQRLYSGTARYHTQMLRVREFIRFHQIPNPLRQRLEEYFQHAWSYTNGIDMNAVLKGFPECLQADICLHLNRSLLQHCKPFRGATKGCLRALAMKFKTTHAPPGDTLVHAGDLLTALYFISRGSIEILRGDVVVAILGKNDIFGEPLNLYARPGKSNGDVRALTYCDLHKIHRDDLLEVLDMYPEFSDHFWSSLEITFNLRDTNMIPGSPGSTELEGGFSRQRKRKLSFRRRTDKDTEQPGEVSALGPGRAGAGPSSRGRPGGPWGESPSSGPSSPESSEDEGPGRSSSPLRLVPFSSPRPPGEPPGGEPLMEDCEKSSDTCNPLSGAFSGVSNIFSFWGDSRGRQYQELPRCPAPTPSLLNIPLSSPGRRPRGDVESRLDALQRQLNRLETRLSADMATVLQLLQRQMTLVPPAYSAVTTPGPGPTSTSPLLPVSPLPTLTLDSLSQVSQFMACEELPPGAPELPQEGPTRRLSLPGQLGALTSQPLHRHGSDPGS
Chain of KDM3B (Q7LBC6 whole entry): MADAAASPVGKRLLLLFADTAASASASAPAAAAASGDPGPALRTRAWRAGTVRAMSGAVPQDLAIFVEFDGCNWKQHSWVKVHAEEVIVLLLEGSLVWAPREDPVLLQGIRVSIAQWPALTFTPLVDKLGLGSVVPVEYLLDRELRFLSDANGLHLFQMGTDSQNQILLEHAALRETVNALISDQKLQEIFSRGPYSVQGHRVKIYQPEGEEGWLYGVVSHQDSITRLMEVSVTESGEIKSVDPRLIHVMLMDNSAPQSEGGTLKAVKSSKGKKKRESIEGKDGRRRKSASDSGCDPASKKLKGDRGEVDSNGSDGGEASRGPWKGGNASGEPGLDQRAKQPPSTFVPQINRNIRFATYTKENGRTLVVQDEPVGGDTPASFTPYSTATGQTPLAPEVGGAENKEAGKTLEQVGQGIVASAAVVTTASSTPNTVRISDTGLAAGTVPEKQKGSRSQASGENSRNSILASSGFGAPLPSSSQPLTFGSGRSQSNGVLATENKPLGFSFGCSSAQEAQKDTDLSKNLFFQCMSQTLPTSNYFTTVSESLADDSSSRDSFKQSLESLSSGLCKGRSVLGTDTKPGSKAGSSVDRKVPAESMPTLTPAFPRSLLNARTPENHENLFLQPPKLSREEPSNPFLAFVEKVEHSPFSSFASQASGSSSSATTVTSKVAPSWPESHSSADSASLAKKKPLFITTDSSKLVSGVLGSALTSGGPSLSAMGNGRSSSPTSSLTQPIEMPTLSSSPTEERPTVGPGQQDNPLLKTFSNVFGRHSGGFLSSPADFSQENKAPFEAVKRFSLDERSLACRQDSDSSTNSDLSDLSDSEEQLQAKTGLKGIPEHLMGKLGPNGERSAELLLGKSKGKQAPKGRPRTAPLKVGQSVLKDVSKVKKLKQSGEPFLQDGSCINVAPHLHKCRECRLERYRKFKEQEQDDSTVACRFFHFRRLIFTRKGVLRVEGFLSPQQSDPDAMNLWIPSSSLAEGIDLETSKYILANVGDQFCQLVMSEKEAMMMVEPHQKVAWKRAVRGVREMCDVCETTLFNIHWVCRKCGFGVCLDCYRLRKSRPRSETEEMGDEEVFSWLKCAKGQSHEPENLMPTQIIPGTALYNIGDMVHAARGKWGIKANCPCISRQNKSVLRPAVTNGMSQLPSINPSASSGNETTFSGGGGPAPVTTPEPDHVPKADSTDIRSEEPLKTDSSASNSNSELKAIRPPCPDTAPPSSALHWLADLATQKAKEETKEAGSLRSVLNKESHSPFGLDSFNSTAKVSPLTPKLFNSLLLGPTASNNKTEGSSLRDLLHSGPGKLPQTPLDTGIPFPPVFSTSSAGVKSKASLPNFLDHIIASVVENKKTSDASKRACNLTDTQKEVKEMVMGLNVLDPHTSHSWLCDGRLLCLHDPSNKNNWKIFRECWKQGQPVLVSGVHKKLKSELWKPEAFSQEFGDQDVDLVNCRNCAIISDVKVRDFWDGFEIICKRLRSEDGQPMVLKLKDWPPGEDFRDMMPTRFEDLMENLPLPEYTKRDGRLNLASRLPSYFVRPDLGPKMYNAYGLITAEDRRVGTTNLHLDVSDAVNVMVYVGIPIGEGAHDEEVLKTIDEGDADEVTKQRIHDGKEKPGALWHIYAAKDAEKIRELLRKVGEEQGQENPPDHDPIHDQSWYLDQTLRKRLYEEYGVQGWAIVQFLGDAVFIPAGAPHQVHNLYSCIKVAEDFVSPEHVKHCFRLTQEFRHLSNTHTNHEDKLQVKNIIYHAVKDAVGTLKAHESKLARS

## O=C1CCC(N2C(=O)c3cccc(NCCOCCOCCOCCOCCNC(=O)c4ccc(O)c5ncccc45)c3C2=O)C(=O)N1 (stereo not shown) [Compound 4, N-(14-((2-(2,6-Dioxopiperidin-3-yl)-1,3-dioxoisoindolin-4-yl)amino)-3,6,9,12-tetraoxatetradecyl)-8-hydroxyquinoline-5-carboxamide]
[1]; 3 mg kg^−1 IP vs IOX1 10 mg kg^−1
  tumor volume and tumor weight vs IOX1 group: no significant change
[1]; 3, 10, 35 mg kg^−1 IP, 16 days, vs vehicle
  CSC-derived tumor growth: significantly inhibited
[1]; 10 and 35 mg kg^−1 IP vs IOX1 10 mg kg^−1
  tumor volume and tumor weight vs IOX1 group: significantly decreased
[1]; IP, 16 days
  body weight of mice: little impact on the body weight
SW480 cells
  colony formation: potently inhibited the colony formation
hERG potassium channel
  pIC50: < 4.52
[2]; [6]
  CLint Human (liver, S9): 41.6 µL/min/mg
  t 1/2 Human (liver, S9): 16.7 min
[2]; CLint classification bands
  clearance classification, human: moderate clearance
[2]; human, s9, t 1/2 Human (liver, S9), 0.1 μM, plus glutathione, UDPGA, PAPS, 37 °C
  half-life at 0.1 μM: 16 min
[3]
  pIC50: 5.05
KDM3B
  KDM3B degradation in vivo (IHC): confirmed the PROTAC-induced KDM3A and KDM3B degradation in vivo
[4]; [6]
  CLint Rat (liver, S9): 34.5 µL/min/mg
  t 1/2 Rat (liver, S9): 20.1 min
[4]; CLint classification bands
  clearance classification, rat: moderate clearance
[4]; rat, s9, t 1/2 Rat (liver, S9), 0.1 μM, plus glutathione, UDPGA, PAPS, 37 °C
  half-life at 0.1 μM: 20 min
[5]
  effect on KDM4 family proteins: not dramatically affected
KDM3A; SW480, read-out: Dmax KDM3A
  Dmax: 65.3%
KDM3A; SW480, MLN4924 1 μM, compound 4 0.1 μM
  KDM3A degradation with MLN4924 co-treatment: could be restored by MLN4924
KDM3A; SW480, pomalidomide 100 μM, compound 4 0.1 μM
  KDM3A degradation with pomalidomide or IOX1 co-treatment: could also be suppressed by either pomalidomide or IOX1
KDM3A; SW480 cells, 16 hours
  KDM3A degradation (western blot): degrades both KDM3A and KDM3B at nanomolar concentrations
KDM3A; read-out: DC50 KDM3A, SW480 cells, 16 hours
  DC50: 0.0137 µM

From article PMC11393732 (RSC Medicinal Chemistry, 2024)
